Assay results taken from article PMC11143505 (Acta Pharmaceutica Sinica. B, 2024).

What was measured:
[1] = test system: healthy C57BL/6 mice; assay: Hypoglycemia effect in fasted healthy mice; type: in vivo; conditions: for number of mice died from hypoglycemia / dose at which mice started to suffer from notable hypoglycemia: n = 6
Procedure, shortened: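 Tail-vein glucose was read by glucose meter at 30 min and 1–6 h. Hypoglycaemic effect was the area above the glycaemic curve and below 3.3 mmol/L. Survival was recorded at 10 U/kg. One-way ANOVA with Tukey test.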

[2] = Absorption and urine excretion of Cy7-labeled samples; type: in vivo, mice; conditions: s.c., n = 3; for time at which fluorescence at the injected site was undetectable: live imaging
[3] = Pharmacokinetics; type: in vivo, mice; conditions: n = 5; for delay of time to peak concentration: compared with insulin
[4] = test system: STZ-induced diabetic mice; assay: Glycemic control in STZ-induced type 1 diabetic mice with IPGTT; type: in vivo; conditions: s.c.; for number of mice experiencing hypoglycemia within 4 h post-injection / time for blood glucose to drop to the normoglycemic range: n = 6; for time for blood glucose to drop to the normoglycemic range: fasted STZ diabetic mice; for response to the first glucose challenge (IPGTT): glucose 2 g/kg i.p. at 4.5 h
[5] = biological target: insulin receptor (Mus musculus, UniProt P15208); assay: Cell-based insulin receptor activation assay; conditions: C2C12 cells, phospho-AKT (Ser473) HTRF; relative to native insulin = 100%
Sequence of insulin receptor (P15208 28-748 limits assumed): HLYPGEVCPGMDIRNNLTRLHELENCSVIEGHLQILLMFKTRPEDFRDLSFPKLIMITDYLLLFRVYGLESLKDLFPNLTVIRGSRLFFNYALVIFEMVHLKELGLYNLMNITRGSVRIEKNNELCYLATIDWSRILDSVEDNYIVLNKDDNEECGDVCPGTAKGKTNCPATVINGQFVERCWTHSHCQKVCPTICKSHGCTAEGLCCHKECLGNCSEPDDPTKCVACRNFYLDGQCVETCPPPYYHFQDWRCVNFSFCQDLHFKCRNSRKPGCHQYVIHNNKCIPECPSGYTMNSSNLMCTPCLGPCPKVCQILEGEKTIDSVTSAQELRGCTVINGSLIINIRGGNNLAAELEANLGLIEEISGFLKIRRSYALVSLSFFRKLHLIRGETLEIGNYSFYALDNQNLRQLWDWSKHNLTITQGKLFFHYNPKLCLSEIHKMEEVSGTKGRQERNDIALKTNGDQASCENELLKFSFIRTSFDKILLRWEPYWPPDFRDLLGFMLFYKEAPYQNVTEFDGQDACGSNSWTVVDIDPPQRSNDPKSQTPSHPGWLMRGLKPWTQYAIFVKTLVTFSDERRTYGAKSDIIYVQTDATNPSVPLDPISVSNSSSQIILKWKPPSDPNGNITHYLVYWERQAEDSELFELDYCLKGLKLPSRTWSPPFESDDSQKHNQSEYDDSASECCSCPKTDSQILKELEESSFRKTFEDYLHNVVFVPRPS
Sequence of insulin receptor (P15208 753-1372 partner limits assumed): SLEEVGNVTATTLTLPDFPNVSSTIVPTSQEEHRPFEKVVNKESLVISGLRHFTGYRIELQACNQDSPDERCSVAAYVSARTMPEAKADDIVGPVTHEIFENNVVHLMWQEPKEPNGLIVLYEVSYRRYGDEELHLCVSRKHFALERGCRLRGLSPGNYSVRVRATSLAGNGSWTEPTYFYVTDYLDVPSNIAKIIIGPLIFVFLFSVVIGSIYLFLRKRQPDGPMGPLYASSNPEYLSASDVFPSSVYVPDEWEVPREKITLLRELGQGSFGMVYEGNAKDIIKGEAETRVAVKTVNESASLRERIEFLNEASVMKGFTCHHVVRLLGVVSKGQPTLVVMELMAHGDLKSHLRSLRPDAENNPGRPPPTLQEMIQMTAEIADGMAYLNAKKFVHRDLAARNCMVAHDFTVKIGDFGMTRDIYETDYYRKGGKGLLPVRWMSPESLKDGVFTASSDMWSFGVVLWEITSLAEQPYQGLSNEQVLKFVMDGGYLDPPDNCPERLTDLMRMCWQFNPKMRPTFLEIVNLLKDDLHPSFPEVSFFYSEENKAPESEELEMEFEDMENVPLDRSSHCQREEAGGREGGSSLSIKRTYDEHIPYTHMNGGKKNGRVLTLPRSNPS

[6] = Dynamic light scattering; type: physicochemical; conditions: DLS in PBS, average of three measurements
[7] = test system: diabetic mice; assay: Long-term efficacy in diabetic mice; type: in vivo; conditions: for kidney Masson staining, amount of collagen fiber / kidney PAS staining: Day 14; for kidney H&E pathological features: Day 14, insulin 1 mg/kg, di-PEGylated insulin 3 mg/kg
Procedure, shortened: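 Diabetes was induced in C57BL/6 mice with STZ 50 mg/kg i.p. in 0.1 mol/L citrate pH 4.5 on 5 consecutive days; only mice with fasting glucose >16.7 mmol/L at 2 weeks were used. […] Serum glycated protein, CREA and BUN were measured by kit on Days 7 and 14. Day-14 kidneys were stained with H&E, PAS and Masson (200×). Dunnett-corrected ANOVA.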

[8] = test system: healthy C57 mice; assay: Biosafety in healthy mice; type: in vivo; conditions: 2 weeks daily; for blood cell counts: n = 5 or 6
Procedure, shortened: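 Body weight was recorded every 2 days. After two weeks, blood was collected and blood cell counts were run on an automated veterinary haematology analyser.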

[9] = In vitro stability; type: physicochemical; conditions: 1 mg/mL in PBS pH 7.4, 37 °C, 100 rpm, 80 h
[10] = diabetic mice, Iso-insulin ELISA

Substance | number of mice died from hypoglycemia ([1]; s.c., 10 U/kg, healthy mice) | dose at which mice started to suffer from notable hypoglycemia ([1]; s.c., fasted healthy mice) | time at which fluorescence at the injected site was undetectable [2] | delay of time to peak concentration [3, 10] | number of mice experiencing hypoglycemia within 4 h post-injection ([4]; 5 U/kg, STZ diabetic mice) | time for blood glucose to drop to the normoglycemic range ([4]; 5 U/kg) | response to the first glucose challenge (IPGTT) ([4]; 5 U/kg) | Emax [5] | hydrodynamic size [6] | kidney Masson staining, amount of collagen fiber [7] | kidney PAS staining [7] | kidney H&E pathological features [7] | blood cell counts [8] | other results
mono-PEGylated insulin: insulin conjugated with one PEG chain (MW 5000) at Lys B29 | 5 | 2 U/kg | 4 h | approximately 1 h | 4 | ≤ 30 min | moderate efficacy but failed to lower blood glucose to normoglycemic levels | 95.7% | – | – | – | – | – | increase in maximum tolerated dose ([1]; healthy mice, from area under the hypoglycemia line, 10 U/kg vs 1 U/kg insulin): didn't show a significant improvement; response to the following two additional IPGTTs ([4]; 5 U/kg, glucose 2 g/kg i.p. at 7.5 and 10.5 h): didn't exhibit glucose-lowering effects
di-PEGylated insulin: insulin conjugated with two PEG chains (MW 5000) at Lys B29 and Gly A1 | – | – | 4 h | approximately 1 h | no mice | – | – | 63.5% | 8.3 ± 1.1 nm | decreased | preserved glomerular basement membrane | somewhat attenuated | no noticeable change | hypoglycemia in healthy mice ([1]; s.c., 10 U/kg, fasted healthy mice, n = 6, threshold 3.3 mmol/L): didn't suffer from hypoglycemia; time at which urine fluorescence signals could still be detected ([2]; Cy7 0.1 mg/kg): 12 h; glycated serum protein (GSP) level ([7]; 2-week treatment, 3 mg/kg daily, n = 6): markedly reduced; time at which serum concentration was still detected [3, 10]: 12 h; duration of blood glucose management after a single dose ([4]; 15 U/kg, STZ diabetic mice, three IPGTT 2 g/kg): over 13 h; change in transmittance after the assay [9]: less than 2%
insulin: Recombinant human insulin (26 U/mg) from Tonghua Dongbao Pharmaceutical [reference compound] | 4 | 2 U/kg | – | – | 5 | ≤ 30 min | didn't show any efficacy in lowering blood glucose | 100% | 4.1 ± 0.2 nm | decreased | thicker glomerular basement membrane and incomplete brush border | somewhat attenuated | no noticeable change | fluorescence retention rate at the injected site ([2]; 4 h post-injection): 50%; time of maximum urine fluorescence signal ([2]; Cy7 0.1 mg/kg, IVIS imaging of urine): 2 h; time at which urine fluorescence was close to the background value ([2]; Cy7 0.1 mg/kg): 4 h; inflammatory cell infiltration in the skin at the injection site ([8]; H&E): No significant inflammatory cell infiltration; time at which serum concentration was essentially undetectable ([3]; healthy mice, insulin ELISA): 4 h
